Legend:
Renin [1] = target: T1, Renin (Homo sapiens, UniProt P00797); assay: Inhibition of human recombinant renin using Q-FRET substrate after 3 hrs by fluorescence assay
T1 sequence (P00797 whole entry): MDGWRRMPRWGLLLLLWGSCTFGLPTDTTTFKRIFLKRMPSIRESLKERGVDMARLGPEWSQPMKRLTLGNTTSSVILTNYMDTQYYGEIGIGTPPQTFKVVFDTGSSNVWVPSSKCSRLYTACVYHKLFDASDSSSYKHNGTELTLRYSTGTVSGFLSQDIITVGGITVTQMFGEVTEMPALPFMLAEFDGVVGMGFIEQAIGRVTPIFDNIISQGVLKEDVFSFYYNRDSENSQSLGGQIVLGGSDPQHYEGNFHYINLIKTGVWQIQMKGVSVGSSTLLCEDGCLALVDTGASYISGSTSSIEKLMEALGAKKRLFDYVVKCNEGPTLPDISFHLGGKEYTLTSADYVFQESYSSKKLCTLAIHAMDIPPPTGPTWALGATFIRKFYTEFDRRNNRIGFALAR

Renin [2] = target: T1, Renin; assay: Inhibition of renin in human plasma using Q-FRET substrate pretreated for 10 mins before substrate addition measured after 1 hr
CYP3A4 [3] = target: T2, CYP3A4 (Homo sapiens, UniProt P08684); assay: Time dependent inhibition of CYP3A4 assessed as conversion of testosterone to 6-beta-hydroxytestosterone at 10 uM relative to control; assay type: ADME; conditions: probe testosterone
T2 sequence (P08684 whole entry): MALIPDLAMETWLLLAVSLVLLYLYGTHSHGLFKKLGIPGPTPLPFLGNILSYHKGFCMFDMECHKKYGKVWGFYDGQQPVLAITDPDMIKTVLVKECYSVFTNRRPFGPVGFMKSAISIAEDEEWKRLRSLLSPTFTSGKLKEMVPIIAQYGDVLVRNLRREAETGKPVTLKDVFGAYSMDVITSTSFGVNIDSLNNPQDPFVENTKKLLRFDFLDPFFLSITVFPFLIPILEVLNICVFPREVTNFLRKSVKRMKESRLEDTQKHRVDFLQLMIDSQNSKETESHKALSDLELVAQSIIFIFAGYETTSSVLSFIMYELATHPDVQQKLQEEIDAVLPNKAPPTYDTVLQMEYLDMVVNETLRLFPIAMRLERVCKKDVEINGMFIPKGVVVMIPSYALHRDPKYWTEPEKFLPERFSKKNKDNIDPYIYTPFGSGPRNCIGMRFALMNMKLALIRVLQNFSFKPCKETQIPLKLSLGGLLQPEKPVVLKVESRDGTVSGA
Outline: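 Rate of CYP3A4 conversion of testosterone (250 μM) to 6-β-hydroxytestosterone measured before and after a 30 min incubation with compound at 10 μM (in DMSO). Difference expressed as % loss.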

[4] = Oral bioavailability in Sprague-Dawley rat at 20 mg/kg; assay type: ADME, organism-based; conditions: in vivo
[5] = Oral bioavailability in Sprague-Dawley rat at 30 mg/kg; assay type: ADME, organism-based; conditions: in vivo
[6] = target: Voltage-gated inwardly rectifying potassium channel KCNH2 (Homo sapiens, UniProt Q12809); assay: Inhibition of human ERG
Chain of Voltage-gated inwardly rectifying potassium channel KCNH2 (Q12809 whole entry): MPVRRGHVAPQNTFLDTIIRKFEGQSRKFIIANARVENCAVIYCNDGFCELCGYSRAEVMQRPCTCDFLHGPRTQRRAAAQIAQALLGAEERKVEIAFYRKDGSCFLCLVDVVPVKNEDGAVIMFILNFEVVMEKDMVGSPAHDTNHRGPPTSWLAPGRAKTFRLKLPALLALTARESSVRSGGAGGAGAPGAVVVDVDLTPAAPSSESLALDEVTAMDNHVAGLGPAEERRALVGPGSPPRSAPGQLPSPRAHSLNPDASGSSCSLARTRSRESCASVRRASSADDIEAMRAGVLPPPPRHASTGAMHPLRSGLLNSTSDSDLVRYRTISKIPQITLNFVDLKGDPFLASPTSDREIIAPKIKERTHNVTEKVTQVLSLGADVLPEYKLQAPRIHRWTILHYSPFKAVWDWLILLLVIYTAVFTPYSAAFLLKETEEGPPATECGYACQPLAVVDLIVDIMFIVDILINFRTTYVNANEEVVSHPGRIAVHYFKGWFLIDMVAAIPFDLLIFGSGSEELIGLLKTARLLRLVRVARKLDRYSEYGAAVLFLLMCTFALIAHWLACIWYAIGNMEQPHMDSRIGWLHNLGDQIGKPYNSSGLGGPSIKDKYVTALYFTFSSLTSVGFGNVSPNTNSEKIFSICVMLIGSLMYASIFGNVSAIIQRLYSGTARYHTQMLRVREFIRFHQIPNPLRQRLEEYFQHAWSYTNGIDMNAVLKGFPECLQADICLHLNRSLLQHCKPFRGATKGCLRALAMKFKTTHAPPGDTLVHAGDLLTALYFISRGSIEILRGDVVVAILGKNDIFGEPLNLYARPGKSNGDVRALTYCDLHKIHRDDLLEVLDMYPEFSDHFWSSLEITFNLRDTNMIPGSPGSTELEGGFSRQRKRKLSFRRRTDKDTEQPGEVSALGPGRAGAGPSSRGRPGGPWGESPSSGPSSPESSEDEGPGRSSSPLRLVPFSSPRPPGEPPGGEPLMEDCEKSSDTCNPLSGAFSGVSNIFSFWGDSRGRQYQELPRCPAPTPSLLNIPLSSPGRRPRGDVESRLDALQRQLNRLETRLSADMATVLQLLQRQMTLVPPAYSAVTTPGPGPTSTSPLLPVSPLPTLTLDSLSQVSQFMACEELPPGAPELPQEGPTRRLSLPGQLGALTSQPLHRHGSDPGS

CYP3A4 [7] = target: T2, CYP3A4; assay: Reversible inhibition of CYP3A4 assessed as conversion of testosterone to 6-beta-hydroxytestosterone at 10 uM relative to control; assay type: ADME; conditions: probe testosterone
[8] = Oral bioavailability in Sprague-Dawley rat at 3 mg/kg; assay type: ADME, organism-based; conditions: in vivo

Structure (SMILES) | IC50 (Renin [1]) [nM] | IC50 (Renin [2]) [nM] | inhibition at 10 µM (CYP3A4 [3]) [%] | bioavailability [4] [%] | bioavailability [5] [%] | Ki [6] [nM] | activity % at 10 µM (CYP3A4 [7]) [%] | bioavailability [8] [%]
COCCCc1cc(CN(C(=O)[C@H]2CNCC[C@@H]2c2cc(=O)n(C)c3cc(Cl)ccc23)C2CC2)cc(OCCOC)c1 | 2 | 8 | 4 | 20 | – | – | – | –
COCCCn1cc(CN(C(=O)[C@H]2CNCC[C@@H]2c2ccn(C)c(=O)c2)C2CC2)c2c(F)cccc21 | 0.32 | 0.87 | 0 | – | 8 | > 29000 | 41 | –
Cn1ccc([C@H]2CCNC[C@@H]2C(=O)N(Cc2cn(Cc3ccc(F)cc3)c3cccc(F)c23)C2CC2)cc1=O | 0.05 | 0.48 | 70 | – | 17 | 750 | 16 | –
COCCCn1cc(CN(C(=O)[C@H]2CNCC[C@@H]2c2ccn(C)c(=O)c2)C2CC2)c2c(Cl)cccc21 | 0.12 | 0.64 | 19 | – | 22 | 23000 | 48 | –
COCCCc1ccc(Cl)c(CN(C(=O)[C@H]2CNCC[C@@H]2c2ccn(C)c(=O)c2)C2CC2)c1 | 8 | 25 | 29 | 14 | – | – | – | –
COCCCc1cc(CN(C(=O)[C@H]2CNCC[C@@H]2c2cccnc2)C2CC2)cc(OCCOC)c1 | 45 | 140 | 9 | 61 | – | > 29000 | 75 | –
Cn1ccc([C@H]2CCNC[C@@H]2C(=O)N(Cc2cn(Cc3cccc(F)c3)c3cccc(F)c23)C2CC2)cc1=O | 0.06 | 0.63 | 39 | – | 30 | 1200 | 18 | –
CC(=O)NCCc1cc(Cl)c(Cl)c(CN(C(=O)[C@H]2CNCC[C@@H]2c2ccn(C)c(=O)c2)C2CC2)c1 | 4.5 | 9 | 0 | 0 | – | > 29000 | 97 | –
COCCCc1cc(CN(C(=O)[C@H]2CNCC[C@@H]2c2cc(=O)n(C)c(C)c2C)C2CC2)cc(OCCOC)c1 | 25 | 80 | 0 | 0 | – | > 29000 | 41 | –
Cn1ccc([C@H]2CCNC[C@@H]2C(=O)N(Cc2cccc(Cl)c2Cl)C2CC2)cc1=O | 20 | 42 | 37 | 23 | – | 13000 | 61 | –
COCCNc1cc(Cl)c(Cl)c(CN(C(=O)[C@H]2CNCC[C@@H]2c2ccn(C)c(=O)c2)C2CC2)c1 | 7.1 | 26 | 0 | 1 | – | 18000 | 71 | –
Cn1ccc([C@H]2CCNC[C@@H]2C(=O)N(Cc2cc(CCCC#N)cc(Cl)c2Cl)C2CC2)cc1=O | 4.9 | 10 | 20 | 7 | – | 8400 | 55 | –
COCCCc1cc(C)c(C)c(CN(C(=O)[C@H]2CNCC[C@@H]2c2ccn(C)c(=O)c2)C2CC2)c1 | 0.6 | 1 | 15 | – | 7 | – | – | –
COCCCc1cc(CN(C(=O)[C@H]2CNCC[C@@H]2c2cc(=O)n(C)c3ccccc23)C2CC2)cc(OCCOC)c1 | 13 | 39 | 5 | 1 | – | 28000 | 100 | –
Cn1ccc([C@H]2CCNC[C@@H]2C(=O)N(Cc2cc(CCC#N)cc(Cl)c2Cl)C2CC2)cc1=O | 8.5 | 17 | 15 | 8 | – | 17000 | 52 | –
Cn1ccc([C@H]2CCNC[C@@H]2C(=O)N(Cc2cn(Cc3ccncc3)c3cccc(F)c23)C2CC2)cc1=O | 0.24 | 0.53 | 29 | – | – | 15000 | 44 | 0

Structure (SMILES) | IC50 (Renin [1]) [nM] | IC50 (Renin [2]) [nM] | inhibition at 10 µM (CYP3A4 [3]) [%] | bioavailability [4] [%] | bioavailability [5] [%] | Ki [6] [nM] | activity % at 10 µM (CYP3A4 [7]) [%] | bioavailability [8] [%]
CCn1ccc([C@H]2CCNC[C@@H]2C(=O)N(Cc2cc(CCCOC)cc(OCCOC)c2)C2CC2)cc1=O | 200 | 460 | 5 | 1 | – | > 29000 | 70 | –
Cn1ccc([C@H]2CCNC[C@@H]2C(=O)N(Cc2cn(Cc3cccnc3)c3cccc(F)c23)C2CC2)cc1=O | 0.88 | 2 | 44 | – | – | 12000 | 61 | 0
COCCCc1cc(CN(C(=O)[C@H]2CNCC[C@@H]2c2ccn(C)c(=O)c2)C2CC2)c2ccccc2c1 | 0.4 | 1.4 | 34 | 4 | – | 17000 | 54 | –
COCCCc1cc(CN(C(=O)[C@H]2CNCC[C@@H]2c2ccn(C)c(=O)c2)C2CC2)cc(OCCOC)c1 | – | – | 0 | 3 | – | > 29000 | 78 | –
COCCCc1cc(Br)cc(CN(C(=O)[C@H]2CNCC[C@@H]2c2ccn(C)c(=O)c2)C2CC2)c1 | 1.7 | 3.5 | 45 | 15 | – | – | 15 | –
Cn1ccc([C@H]2CCNC[C@@H]2C(=O)N(Cc2cn(Cc3ccccc3)c3cccc(F)c23)C2CC2)cc1=O | 0.02 | 0.62 | 43 | – | – | – | 19 | 16
COCCCc1cc(Cl)cc(CN(C(=O)[C@H]2CNCC[C@@H]2c2ccn(C)c(=O)c2)C2CC2)c1 | 3 | 6.5 | 1 | – | 28 | 7600 | 23 | –
COCCCc1cc(CN(C(=O)[C@H]2CNCC[C@@H]2c2ccn(C)c(=O)c2)C2CC2)c2ncccc2c1 | 0.8 | 2.2 | 16 | – | 2 | 27000 | 85 | –
COCCCc1cc(CN(C(=O)[C@H]2CNCC[C@@H]2c2ccccc2)C2CC2)cc(OCCOC)c1 | 150 | 580 | 0 | – | – | 7200 | 33 | –
COCCCc1cc(CN(C(=O)[C@H]2CNCC[C@@H]2c2ccc(OCCOc3c(Cl)cc(C)cc3Cl)cc2)C2CC2)cc(OCCOC)c1 | – | – | 27 | 27 | – | 800 | 9 | –
COCCCc1cc(CN(C(=O)[C@H]2CNCC[C@@H]2c2ccn(C)c(=O)c2)C2CC2)cc(-c2ccccc2)c1 | 18 | 81 | 0 | 8 | – | – | 23 | –
Cn1ccc([C@H]2CCNC[C@@H]2C(=O)N(Cc2c[nH]c3cccc(F)c23)C2CC2)cc1=O | 12 | 8.4 | 0 | – | – | > 29000 | 74 | 0
COCCCn1cc(CN(C(=O)[C@H]2CNCC[C@@H]2c2ccn(C)c(=O)c2)C2CC2)c2c(Br)cccc21 | 0.07 | 0.57 | 48 | – | – | 11000 | 63 | 3
COCCc1cc(Cl)c(Cl)c(CN(C(=O)[C@H]2CNCC[C@@H]2c2ccn(C)c(=O)c2)C2CC2)c1 | 0.6 | 2.2 | 23 | 18 | – | 11000 | 68 | –
COC(=O)NCCc1cc(Cl)c(Cl)c(CN(C(=O)[C@H]2CNCC[C@@H]2c2ccn(C)c(=O)c2)C2CC2)c1 | 61 | 210 | 56 | 1 | – | 15000 | 45 | –
COCCCc1cc(CN(C(=O)[C@H]2CNCC[C@@H]2c2ccn(C)c(=O)c2)C2CC2)c2ccccc2n1 | 1.4 | 3 | 13 | 1 | – | > 29000 | 95 | –
